The values that follow come from ChEMBL document CHEMBL1142490, “2-Phenyl-imidazo[1,2-a]pyridine compounds containing hydrophilic groups as potent and selective ligands for peripheral benzodiazepine receptors: synthesis, binding affinity and electrophysiological studies” (J Med Chem, 2008).

The term Ki denotes the dissociation constant of the complex between target and ligand, obtained from inhibition or displacement. Low values mean tighter binding, high ones weaker binding.

Values joined by “and” are separate entries in the source; they are usually repeats but may differ in a detail not shown here. Equal entries are not always repeated. Active and inactive are the calls of the source. The rule behind the calls is not given here.

One test concerns the target Translocator protein (Rattus norvegicus, UniProt P16257). The test can be described thus: Displacement of [3H]PK11195 from peripheral benzodiazepine receptor in Sprague-Dawley rat cerebral cortex membrane by liquid scintillation counting. The class given is tissue-based. The method, boiled down:
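Rat cerebral cortex membranes are washed in PBS, pH 7.4. Incubation with [3H]-ligand (1 nM final), 0.15–0.20 mg protein, 90 min. Filtration on PEI-presoaked GF/B filters, then scintillation counting. Nonspecific binding defined with 10 µM unlabelled ligand. Ki from three experiments in duplicate.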

Test [1] concerns the target T1, GABA-A receptor; alpha-1/beta-2/gamma-2 (Homo sapiens) (UniProt P14867+P47870+P18507). Briefly: Agonist activity at human recombinant GABAA alpha-1-beta-2-gamma-2L receptor expressed in Xenopus oocytes assessed as change in GABA-induced chloride current amplitude at 10 uM by voltage clamp technique. To be noted: Oocyte. The class given is functional, cell-based. The method, boiled down:
(§1)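 Xenopus oocytes (stage V–VI, defolliculated) are nuclear-injected with human α1, β2 and γ2L cDNAs (1:1:1) and recorded about 24 h later. Two-electrode voltage clamp at -70 mV, MBS perfusion, room temperature. […] Reported as percent change from control; 5–10 oocytes per concentration.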

The species entered for test [2] is Rattus norvegicus. The test can be described thus: Selectivity ratio of Ki for central benzodiazepine receptor to Ki for peripheral benzodiazepine receptor in Sprague-Dawley rat cerebral cortex membrane. The class given is tissue-based.
Test [3] can be described thus: Displacement of [3H]flunitrazepam from central benzodiazepine receptor in Sprague-Dawley rat cerebral cortex membrane by liquid scintillation counting. Format: tissue-based. The method, boiled down: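 Rat cortical membranes in 50 mM Tris-HCl, pH 7.4, 0.4–0.5 mg protein. Incubated with [3H]flunitrazepam (0.5 nM final) for 60 min at 0 °C. Filtration, then scintillation counting. Nonspecific binding defined with 5 µM diazepam. Ki from three experiments in duplicate.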
In general terms: In a radioligand displacement assay an active substance lowers the binding of a labelled ligand.

Test [4] deals with T1, GABA-A receptor; alpha-1/beta-2/gamma-2 (Homo sapiens). The test can be described thus: Agonist activity at human recombinant GABAA alpha-1-beta-2-gamma-2L receptor expressed in Xenopus oocytes assessed as change in GABA-induced chloride current amplitude at 1 uM by voltage clamp technique. Format: functional, cell-based. To be noted: Oocyte. The method, boiled down:
as §1

For test [5] the target is unchanged. The test can be described thus: Agonist activity at human recombinant GABAA alpha-1-beta-2-gamma-2L receptor expressed in Xenopus oocytes assessed as inhibition of GABA-induced chloride current amplitude at 10 uM in presence of 10 uM flumazenil by voltage clamp technique. Format: functional, cell-based. To be noted: Oocyte. The method, boiled down: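 Two-electrode voltage clamp (-70 mV) of oocytes expressing human α1β2γ2L GABAA receptors. Percent change of GABA response by compound at 10 µM measured with and without flumazenil at 10 µM. Mean of four oocytes ± SEM.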

For test [6], the species on record is Rattus norvegicus. The test can be described thus: Agonist activity at GABAA alpha-1-beta-2-gamma-2L receptor in Sprague-Dawley rat hippocampal CA1 pyramidal neurons assessed as increase in miniature inhibitory postsynaptic current decay time at 30 uM after 30 mins by whole-cell patch clamp technique. The class given is functional, tissue-based. To be noted: Hippocampus. The method, boiled down: (§2)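 Coronal hippocampal slices (300 µm) from male Sprague-Dawley rats anesthetized with ketamine (250 mg/kg i.p.) are recovered in ACSF, 40 min at 34 °C, then 30 min at room temperature. Whole-cell recordings of mIPSCs from CA1 pyramidal neurons at -65 mV, CsCl-based internal with QX-314. Compound bath-perfused at 30 µM for 30 min. Readout is mIPSC amplitude or decay time versus the pre-drug control.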

The species named for test [7] is Rattus norvegicus. Briefly: Agonist activity at GABAA alpha-1-beta-2-gamma-2L receptor in Sprague-Dawley rat hippocampal CA1 pyramidal neurons assessed as inhibition of miniature inhibitory postsynaptic current decay time at 30 uM after 30 mins in presence of 1 uM finasteride by whole-cell patch clamp technique. The class given is functional, tissue-based. To be noted: Hippocampus. The method, boiled down: (§3)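 Rat hippocampal slices, whole-cell mIPSC recording from CA1 pyramidal neurons at -65 mV. Compound (30 µM) co-applied with finasteride (1 µM) for 30 min. Change in mIPSC amplitude or decay averaged over a 3 min period and given as mean percent change, n = 6.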
A general note: The patch-clamp technique gives a direct electrical read-out from membranes.

For test [8], the species on record is Rattus norvegicus. Briefly: Agonist activity at GABAA alpha-1-beta-2-gamma-2L receptor in Sprague-Dawley rat hippocampal CA1 pyramidal neurons assessed as inhibition of miniature inhibitory postsynaptic current amplitude at 30 uM after 30 mins in presence of 1 uM finasteride by whole-cell patch clamp technique. To be noted: Hippocampus. The class given is functional, tissue-based. The method, boiled down:
as §3

The species named for test [9] is Rattus norvegicus. Briefly: Agonist activity at GABAA alpha-1-beta-2-gamma-2L receptor in Sprague-Dawley rat hippocampal CA1 pyramidal neurons assessed as increase in miniature inhibitory postsynaptic current amplitude at 30 uM after 30 mins by whole-cell patch clamp technique. The class given is functional, tissue-based. To be noted: Hippocampus. The method, boiled down: as §2

Sequence of Translocator protein (P16257 whole entry, looked up): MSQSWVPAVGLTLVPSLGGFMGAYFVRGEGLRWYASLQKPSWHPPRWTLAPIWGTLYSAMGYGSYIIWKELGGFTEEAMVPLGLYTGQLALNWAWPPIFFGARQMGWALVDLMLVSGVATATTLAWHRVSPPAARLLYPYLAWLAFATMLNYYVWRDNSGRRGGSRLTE

Consider `CCCCN(C)C(=O)Cc1c(-c2ccc(Cl)c(N)c2)nc2c(Cl)cccn12`, for which the Ki on Translocator protein stood at 1.04 nM; in test [3], 194 nM. The Activity in test [1] came out at 10.7%; in test [4], 9.5%. The Ratio Ki in the test filed under Rattus norvegicus [2] was determined as 187.
In the case of `CCCN(CCC)C(=O)Cc1c(-c2ccc(OC)cc2)nc2c(Cl)cc(Cl)cn12`, the Ki was 0.31 nM at Translocator protein and greater than 10 nM in test [3]. In addition, the Activity was 55.9% in [1] and 8.8% in test [4]. Also, the outcome in [5] was inactive.
Consider `CCCN(CCC)C(=O)Cc1c(-c2ccc(N)cc2)nc2c(Cl)cc(Cl)cn12` [listing 1 of 3 here], for which the inhibitory constant (Ki) is 2.76 nM on Translocator protein and 1020 nM in [3].
On to `CCCN(CCC)C(=O)Cc1c(-c2ccc(OC(=O)CCC(=O)OC)cc2)nc2c(Cl)cc(Cl)cn12`, for which the Ki on Translocator protein is 1.69 nM; in [3], greater than 10 nM. Moreover, the Activity in test [1] came to 37.5%; in [4], 16.6%.
The corresponding values for `CCCN(CCC)C(=O)Cc1c(-c2ccc(Cl)cc2)nc2c(NC(=O)CCCC(=O)O)cccn12` are 118 nM, greater than 10 nM, -1.9% and 7.3%.
In the same order, the values of `CCCN(CCC)C(=O)Cc1c(-c2ccc(Cl)c(NC(=O)CCC(=O)O)c2)nc2c(Cl)cc(Cl)cn12` are 14.4 nM, greater than 10 nM, 10% and 11.5%.
Regarding `CN(C(=O)Cc1c(-c2ccc(O)cc2)nc2c(Cl)cc(Cl)cn12)c1ccccc1`, the figures for the Ki (at Translocator protein; in test [3]) were 0.32 nM and 5130 nM, respectively. Moreover, the values for the Activity in test [1] and in [4] were 6.7% and -5.9%, respectively. The Ratio Ki in the test listed under Rattus norvegicus [2] was greater than 1000.
Take `CN(C(=O)Cc1c(-c2nccs2)nc2c(Cl)cc(Cl)cn12)c1ccccc1`: the inhibition constant Ki at Translocator protein is 1.44 nM; in test [3], greater than 10 nM. Also, the Activity is 19.4% in test [1] and -1.2% in [4].
Take `CCCCN(C)C(=O)Cc1c(-c2ccc(Cl)c(N)c2)nc2c(Cl)cc(Cl)cn12`: the results for the Ki (on Translocator protein; in [3]) were 0.78 nM and 535 nM, respectively. In addition, the Ratio Ki in the test filed under Rattus norvegicus [2] is 686.
Turning to `CCCN(CCC)C(=O)Cc1c(-c2ccc(N)cc2)nc2c(Cl)cc(Cl)cn12` [listing 2 of 3 here], the Activity in test [4] is 8.1% and 29.9%.
Regarding `CCCN(CCC)C(=O)Cc1c(-c2ccc(Cl)cc2)nc2c(NC(=O)CN)cccn12`, the Ki at Translocator protein was 14.2 nM; in [3], greater than 10 nM.
Take `COc1ccc(-c2nc3c(Cl)cc(Cl)cn3c2CC(=O)N(C)c2ccccc2)cc1`: the Ki at Translocator protein is 0.23 nM; in test [3] it was 1000 nM. In addition, the Activity is -8% in test [1] and -8.1% in test [4].
As for `CCCN(CCC)C(=O)Cc1c(-c2ccc(Cl)c(N)c2)nc2c(Cl)cc(Cl)cn12` [listing 1 of 3 here], the Ki was 0.33 nM on Translocator protein and greater than 10 nM in test [3].
Regarding `CCCN(CCC)C(=O)Cc1c(-c2ccc(Cl)c([N+](=O)[O-])c2)nc2c(Cl)cc(Cl)cn12`, the outcome in the test filed under Rattus norvegicus [6] and in the test filed under Rattus norvegicus [9] was Active. In addition, the Ki at Translocator protein is 0.24 nM; in test [3], greater than 10 nM. Moreover, the result in the test listed under Rattus norvegicus [7] and in the test filed under Rattus norvegicus [8] was inactive. Further, the Activity in [1] turned out to be 9.6%; in test [4], 14.9%.
Take `CCCN(CCC)C(=O)Cc1c(-c2ccc(OC(=O)CN)cc2)nc2c(Cl)cc(Cl)cn12`: the Ki was 1.52 nM on Translocator protein and greater than 10 nM in test [3]. The Activity in test [1] was 71%; in test [4], 26.6%.
Consider `CCCN(CCC)C(=O)Cc1c(-c2ccc(Cl)cc2)nc2c(NC(=O)CCC(=O)OCC)cccn12`, for which the Ki at Translocator protein was 0.86 nM; in test [3], greater than 10 nM.
`CCCN(CCC)C(=O)Cc1c(-c2nccs2)nc2c(Cl)cc(Cl)cn12`: the Ki at Translocator protein was 2.07 nM; in [3] it was greater than 10 nM. For the same compound, the Activity in test [1] worked out at 60.6%; in test [4], 6.3%.
Consider `CCCN(CCC)C(=O)Cc1c(-c2ccc(Cl)c(N)c2)nc2c(Cl)cc(Cl)cn12` [listing 2 of 3 here], for which, on Translocator protein, the Ki was determined as 0.45 nM.
As for `CCCN(CCC)C(=O)Cc1c(-c2ccc(Cl)cc2)nc2c(NC(=O)CC(=O)O)cccn12`, the Ki at Translocator protein was 193 nM; in test [3], greater than 10 nM. Moreover, the values for the Activity in test [1] and in [4] were 19.8% and 9.6%, respectively.
In the same order, the values of `CCCCN(C)C(=O)Cc1c(-c2ccc(Cl)c([N+](=O)[O-])c2)nc2c(Cl)cccn12` are 1.16 nM, greater than 10 nM, -20% and 12.1%.
In the same order, the values of `CCCCN(C)C(=O)Cc1c(-c2ccc(OC)cc2)nc2c(Cl)cc(Cl)cn12` are 0.73 nM, greater than 10 nM, -16.5% and 24.8%.
For the compound `CCC(C)N(C)C(=O)c1cc2ccccc2c(-c2ccccc2Cl)n1` (configuration not stated) [PK-11195], the Activity is 9.4% in test [1] and 4.9% in test [4]. The same compound showed a Ki in [3] greater than 10 nM.
For the compound `CCCN(CCC)C(=O)Cc1c(-c2ccc([N+](=O)[O-])cc2)nc2c(Cl)cc(Cl)cn12`, the Ki at Translocator protein is 0.15 nM; in test [3], greater than 10 nM. Also, the Activity in [1] was -16.6%; in test [4], -4.2%.
On to `CCCCN(C)C(=O)Cc1c(-c2ccc(O)cc2)nc2c(Cl)cc(Cl)cn12`, for which the Ki at Translocator protein was determined as 0.87 nM; in test [3], 2930 nM. The Activity in test [1] was -23.6%; in [4], 7.9%.
The corresponding values for `CCCN(CCC)C(=O)Cc1c(-c2ccc(Cl)cc2)nc2c(NC(=O)CCC(=O)O)cccn12` are 285 nM, greater than 10 nM, 12.3% and 1.3%.
On to `CCCN(CCC)C(=O)Cc1c(-c2ccc(O)cc2)nc2c(Cl)cc(Cl)cn12`, for which the Ki at Translocator protein is 1.31 nM; in [3], greater than 10 nM. Also, the Activity in test [1] was 23.8%; in [4], -3.9%. The Ratio Ki in the test listed under Rattus norvegicus [2] is greater than 1000.
Take `CCCCN(C)C(=O)Cc1c(-c2ccc(Cl)c([N+](=O)[O-])c2)nc2c(Cl)cc(Cl)cn12`: the affinity at Translocator protein, expressed as Ki, was 0.3 nM. In addition, the Activity in test [1] was -9.6%; in test [4] it was -10.2%.
As for `CCCN(CCC)C(=O)Cc1c(-c2ccc(N)cc2)nc2c(Cl)cc(Cl)cn12` [listing 3 of 3 here], the Ki worked out at 2.22 nM on Translocator protein and 246 nM in test [3].
As to `CCCN(CCC)C(=O)Cc1c(-c2ccc(Cl)c(N)c2)nc2c(Cl)cc(Cl)cn12` [listing 3 of 3 here], the Activity in test [4] was -6.2% and -2.9%.
